Compound activity (PubChem BioAssay)
BaF3 parental – parental Ba/F3 cell viability inhibition, counter-screen for JAK2V617F inhibitor project, murine pro-B, CellTiter-Glo luminescence; 220,000 compounds, 1.1% hits; CellTiter-Glo ATP luminescence; inhibition, % at 5.6 µM; AID 1486, 2009;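 active = inhibition above a per-campaign cutoff, the mean inhibition of all tested compounds plus 3 SD, cut at about 27% in these data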
b-catenin transl – modulators of beta-catenin nuclear translocation, primary screen, imaging, HeLa cells, immunofluorescence, high-content | 190,000 compounds, 0.3% hits | AID 1665, 2009 | nuclear translocation activity, % at 5 µM;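 active = nuclear translocation activity above 50% at 5 µM, with a well cell count of 50 or more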;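 also: per-cell ratio of nuclear to cytoplasmic median beta-catenin stain intensity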
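test system = HeLa cells, endogenous beta-catenin | dosing = single 5 µM dose plus 0.02–20 µM confirmation series | times = compound treatment 24 h, 37°C, 5% CO2 | technique = beta-catenin immunofluorescence imaging with DAPI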
MT stabilize HCS – microtubule stabilizers in HeLa cells, primary screen, imaging, high-content imaging | HeLa tubulin immunostaining HCS, 24 h; share of cells brighter than vehicle mean+2SD | % tubulin-high responders, % at 10 µM | 200,000 compounds, 0.83% hits | AID 2205, 2009;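 active = plate Z-score above 3 for both tubulin-high and condensed-nucleus cell shares, with cell loss under 80%, at 10 µM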;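 also: anti alpha tubulin signal scored within the nucleus-defined area of each cell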
Lmaj promast – Leishmania major promastigote growth inhibition, primary screen | inhibition, % at 10 µM | AID 1063, 2008 | 200,000 compounds, 9% hits | Leishmania major promastigotes, resazurin fluorescence viability; in the data active = inhibition above about 50%;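 also: promastigotes grown with compound for 44 hours at 28 °C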
Ba/F3 V617F tox – reduced viability of JAK2V617F-dependent Ba/F3 cells, primary screen, JAK2V617F inhibitor project, cell-based, Ba/F3 EpoR-JAK2V617F, luminescence; 220,000 compounds, 1.1% hits; inhibition, % at 5.6 µM; AID 1446, 2008; ATP luminescence;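 active = inhibition above the campaign mean plus 3 SD over all tested compounds, cut at about 24% in these data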;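 also: cytokine-independent growth of Ba/F3 cells driven by EpoR plus mutant JAK2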
APP transl inh – inhibitors of APP translation via 5'UTR reporter, primary screen, APP 5'UTR luciferase, SH-SY5Y cells; SH-SY5Y APP 5'UTR-luciferase reporter, luminescence; inhibition, % at 2 µM; 190,000 compounds, 0.82% hits; AID 1285, 2008;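 active = inhibition above a set limit, derived from the sample mean plus 3 SD, cut at about 45% in these data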
Each line names hits and unclear results; the compound was inactive in the other large screens. Only some compounds are listed: those with a hit (about 9.6% of all), similar ones and a draw of the others.

O=C1c2cccnc2Oc2ccc(Cl)cc2N1Cc1ccc(F)cc1	none
O=C(Nc1ccc(-c2nc3cccnc3s2)cc1)C1CCCO1 (centres undefined)	none
Cc1sc2nc(CN(Cc3cccs3)C(=O)C3CC3)[nH]c(=O)c2c1C	BaF3 parental 86
CCOC(=O)C1=C(C)n2c(s/c(=C/c3cccc([N+](=O)[O-])c3)c2=O)=NC1c1ccc(O)c(OC)c1 (centres undefined)	Lmaj promast 99.9
COc1cc(NCCCCCCCN)c2ncccc2c1	BaF3 parental 36.8, Lmaj promast 100.3, Ba/F3 V617F tox 50.3
Nc1nc(SCc2nc(-c3ccccc3)no2)[nH]c(=O)c1-c1ccccc1	none (no result: b-catenin transl)
COC(=O)c1ccc(C(=O)OC)c(NC(=O)CSCc2ccccc2Br)c1	none
CC1CN(CCCOc2ccc([N+](=O)[O-])cc2)CC(C)O1 (centres undefined)	Lmaj promast 91
O=c1oc2ccccc2nc1/C=C(O)/C=C/c1ccc(F)cc1	Lmaj promast 60.6
CCOC(=O)COc1cc2oc(=O)cc(C)c2cc1[N+](=O)[O-]	none
O=c1cnn(-c2ccccc2)c(-c2ccccc2)c1	Lmaj promast 82
COc1ccccc1-c1nnc(NC(=O)CSc2nncn2C)s1	none
NCCc1nnc(SCc2ccccc2Cl)o1	none (no result: MT stabilize HCS, Lmaj promast, APP transl inh)
CN1CCCN(C(=O)c2cc(-c3ccc(Cl)c(Cl)c3Cl)nc3ccccc23)CC1	Lmaj promast 55
O=C(Nc1nccs1)[C@@H]1CCCN1C(=O)c1cccs1	BaF3 parental 104
COc1ccc(CCNC(=O)COc2ccc(N(C)S(=O)(=O)c3ccc(Cl)cc3)cc2)cc1	Lmaj promast 96.6
CC1CN(CC(O)COCc2ccc3c(c2)OCO3)CC(C)O1 (centres undefined)	Lmaj promast 69
CCOC(=O)C1=C(C)Nc2ncnn2C1c1cccnc1 (centres undefined)	none
CC(C)(C)n1nnnc1C(c1ccccn1)N(Cc1ccccc1)Cc1ccc(Cl)cc1 (centres undefined)	Lmaj promast 53 (no result: APP transl inh)
CN1C(=O)COc2ccc(C(=O)c3ccccc3C(=O)O)cc21	none
CN1CCN(C(=O)CN(C)S(=O)(=O)c2ccc3ccccc3c2)CC1	none
CCN(CC)c1ccc(/C=C2\C(=O)c3ccc(C(=O)O)cc3C2=O)cc1	none
O=C(CCCCCCCC(=O)c1ccccc1)c1ccccc1	none
CCN(CC)S(=O)(=O)c1ccc2[nH]cc(C(=O)NCCN3CCCCCC3)c(=O)c2c1	none
COc1ccc(NC(=S)Nc2ccc3nccnc3c2)cc1	none
O=C1OCC(CO)(CO)N=C1NNc1cc(Cl)ccc1Cl	Lmaj promast 97.3
N#CC(C#N)=c1ccc2c(c1)NC1(CCCCC1)N=2	Lmaj promast 100
COc1ccc(NC(=S)Nc2cccc(C(F)(F)F)c2)c(C)c1	none
COc1cc(NC(=O)c2ccc([N+](=O)[O-])cc2)ccc1NC(=O)C(C)C	none
O=C(c1ccc(Cl)cc1)C1CCCN(Cc2cccn2-c2cccnc2)C1 (centres undefined)	Lmaj promast 87
C=CCn1c(C)cc(C2=NNC(=NCc3ccccc3)SC2)c1C	MT stabilize HCS 15
COc1ccc2c(c1)cc(C(=O)O)n2C	none
Fc1ccc(-n2nnc(-c3ccnc4ccccc34)n2)cc1	none
CCN(CC)c1ccc(NC(=O)/C=C/c2cc(Br)ccc2OC)cc1	none
OCCC1CN(Cc2ccc3c(c2)CCO3)CCN1C1CCCC1 (centres undefined)	none
O=C(CN1CCC(n2cnc3cc(F)ccc32)CC1)Nc1ccccc1Br	none
Cc1ccc(CN2CCN(Cc3ccc4cc(F)ccc4n3)CC2CCO)o1 (centres undefined)	Lmaj promast 80
Cc1nc(Cl)c2c(n1)NC1=C(O2)C(=O)CCC1	none
CCCN1C(=O)/C(=C\c2nc3ccccc3c(=O)[nH]2)c2ccccc21	Lmaj promast 100
CN(C)c1ccc(C(C(=O)NC(C)(C)C)N(C(=O)c2csnn2)C2CC2)cc1 (centres undefined)	Lmaj promast 53
N=C1C(c2nc3ccccc3c(=O)[nH]2)=C(O)CN1c1ccccc1	MT stabilize HCS 42 (no result: b-catenin transl)
COc1ccc(-c2csc(N(C)C(=O)c3cccs3)n2)cc1	none
N#Cc1c(NCCN)nc(-c2ccccc2)c2c1CCCC2	Lmaj promast 84.5 (no result: b-catenin transl)
Cc1nn(C)c2ncc(C(=O)c3cc(F)ccc3O)cc12	APP transl inh 51.7 (no result: b-catenin transl)
Clc1cccc(COn2c(-c3ccc(Cl)cc3Cl)nc3ncccc32)c1	Lmaj promast 100
O=[N+]([O-])c1cc(-c2n[nH]c(-c3ccccc3)n2)cc([N+](=O)[O-])c1	Lmaj promast 98
N#Cc1c(-c2ccco2)cc(-c2ccccn2)nc1N	Lmaj promast 78
CCN1CC(CN(C)Cc2nc(-c3ccc(C(F)(F)F)cc3)oc2C)CC1=O (centres undefined)	Lmaj promast 56
CC(C)(C)NC(=O)C(c1ccncc1)N(Cc1ccco1)C(=O)c1ccc(-c2ccccc2)[nH]1 (centres undefined)	Lmaj promast 74.2
O=C(Nc1cccc(Cl)c1)Nc1ccnc(-c2cccnc2)n1	APP transl inh 56
O=C(Nc1c2c(nn1-c1ccccc1)CSC2)c1ccc(N2C(=O)CCC2=O)cc1	none
Cc1ccc(NC(=S)N(C)Cc2cn(C)c3ccccc23)cc1	Lmaj promast 63.0
CC(=O)c1ccc(NC(=O)c2cnn3c(C(F)F)cc(C4CC4)nc23)cc1	none (no result: b-catenin transl)
CCC(C)NS(=O)(=O)c1ccc(-c2csnn2)s1 (centres undefined)	none
CC(C)CCOC(=O)C[N+](C)(C)CCOC1CC2CCC1(C)C2(C)C (centres undefined)	BaF3 parental 76, Lmaj promast 91, Ba/F3 V617F tox 90
N#Cc1ccsc1NC(=O)c1cnccn1	none (no result: b-catenin transl)
O=C(CCSCc1ccccc1Cl)NC1CCCCC1	none
O=C(O)CNC(=O)/C(=C\c1cccc([N+](=O)[O-])c1)NC(=O)c1ccco1	none (no result: MT stabilize HCS, Lmaj promast, APP transl inh)
CC1CCc2cc(F)ccc2N1S(=O)(=O)c1ccc(Cl)nc1 (centres undefined)	none
COc1cc(OC)nc(NC(=O)CSc2nnc(-c3ccccc3)n2C2CCCCC2)n1	none (no result: b-catenin transl)
O=S(=O)(Nc1ccncc1Cl)c1cccc(Cl)c1Cl	none (no result: MT stabilize HCS, Lmaj promast, APP transl inh)
COC(=O)c1sccc1NC(=O)c1cnc2cc(C)nn2c1C	none
COc1ccc(S(=O)(=O)N2CCCC(C(=O)NCCC(C)C)C2)cc1 (centres undefined)	none
CC1=NN(c2ccccc2)C(=O)/C1=C\c1ccc(Br)s1	Lmaj promast 54 (no result: APP transl inh)
